Laboratory results reported in ChEMBL document CHEMBL4130495, “Design, synthesis and biological evaluations of N-Hydroxy thienopyrimidine-2,4-diones as inhibitors of HIV reverse transcriptase-associated RNase H” (Eur J Med Chem, 2017).
pEC50, pIC50: −log10 of the molar value.

Assays:
Gag-Pol polyprotein = Gag-Pol polyprotein (Human immunodeficiency virus type 1 group M subtype B (isolate HXB2)(HIV-1), UniProt P04585); assay: Inhibition of polymerase activity of recombinant HIV1 reverse polymerase assessed as reduction in extension of an 18 nucleotide DNA primer using template/primer and dNTPs incubated for 30 mins; design: species or system Human immunodeficiency virus 1
Procedure, shortened: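 Recombinant HIV-1 RT (20 nM) was used with 40 nM template/primer (18-nt DNA primer annealed to a 100-nt DNA template) and 10 µM dNTPs in 50 mM Tris pH 7.8, 50 mM NaCl, with 1% DMSO and increasing compound concentrations. Reactions were started with 6 mM MgCl₂, run 30 min at 37 °C, and stopped with 100 mM EDTA. IC50 is reported as mean ± SD of ≥2 independent experiments.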

[1] = target: Human immunodeficiency virus type 1 integrase (Human immunodeficiency virus 1, UniProt Q7ZJM1); assay: Inhibition of HIV1 integrase pre-incubated for 10 mins before DNA substrate addition and measured after 30 mins
Chain of Human immunodeficiency virus type 1 integrase (Q7ZJM1 whole entry): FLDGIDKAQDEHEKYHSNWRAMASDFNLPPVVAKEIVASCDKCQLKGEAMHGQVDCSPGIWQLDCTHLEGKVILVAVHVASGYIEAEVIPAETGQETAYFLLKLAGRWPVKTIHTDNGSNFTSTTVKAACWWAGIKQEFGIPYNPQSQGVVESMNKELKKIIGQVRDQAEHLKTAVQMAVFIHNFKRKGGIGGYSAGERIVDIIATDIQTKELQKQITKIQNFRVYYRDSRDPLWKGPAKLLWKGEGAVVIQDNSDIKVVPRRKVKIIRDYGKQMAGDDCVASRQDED

[2] = target: Human immunodeficiency virus type 1 reverse transcriptase (Human immunodeficiency virus 1, UniProt Q72547); assay: Inhibition of RNH activity of recombinant HIV1 reverse transcriptase RNase H assessed as reduction in internal cleavage of RNA strand using RNA/DNA duplex substrate HTS-1
[3] = system: Human immunodeficiency virus 1; assay: Antiviral activity against HIV1 infected in human P4R5 cells assessed as reduction in viral infection preincubated with cells for 24 hrs followed by viral infection measured after 48 hrs by fluorescence based beta-galactosidase reporter gene based MAGI assay; type: functional, organism-based
P4R5 = assay: Cytotoxicity in human P4R5 cells assessed as reduction in cell viability by MTS assay

Row | Structure (SMILES) | pIC50 (Gag-Pol polyprotein) | pIC50 [1] | pIC50 [2] | pEC50 [3] | CC50 (P4R5; P4R5 cells) [µM] | CC50 (P4R5; P4R5) [µM]
1 | O=c1[nH]c2c(c(=O)n1O)CN(Cc1ccccc1)CC2 | < 5.00 | < 4.00 |  |  |  | 
2 | O=c1[nH]c2scc(-c3ccc(Cl)cc3)c2c(=O)n1O | < 5.00 | 5.68 | 7.40 | 5.13 | > 100 | 
3 | Cc1c(C(=O)O)sc2[nH]c(=O)n(O)c(=O)c12 | < 5.00 | 5.10 | 7.00 | < 4.70 | > 100 | 
4 | O=c1[nH]c2sc(Cc3ccccc3)cc2c(=O)n1O | < 5.00 | 5.30 | 7.37 | < 4.70 | > 100 | 
5 | Cc1sc2[nH]c(=O)n(O)c(=O)c2c1C | < 5.00 | 5.08 | 7.00 | 5.05 |  | 62
6 | O=c1[nH]c2sc(-c3ccccc3)cc2c(=O)n1O | < 5.00 | 5.66 | 7.08 | < 4.70 | > 100 | 
7 | Cc1csc2[nH]c(=O)n(O)c(=O)c12 | < 5.00 | 4.92 | 7.00 | < 4.70 |  | 81
8 | O=c1[nH]c2cc(-c3ccccc3)sc2c(=O)n1O | < 5.00 | 5.35 | 7.00 | 4.96 |  | 28
9 | O=c1[nH]c2cc(-c3ccccc3)ccc2c(=O)n1O | < 5.00 | 4.96 | 6.70 | 5.42 |  | 6
10 | O=C1Cc2cc(-c3ccccc3)ccc2C(=O)N1O | < 5.00 | 5.70 | 5.89 | 4.80 |  | 19
11 | O=c1[nH]c2cc(-c3ccc(Cl)cc3)sc2c(=O)n1O | < 5.00 | 4.64 | 7.15 | < 4.70 | > 100 | 
12 | O=c1[nH]c2cc(-c3ccc(F)cc3)sc2c(=O)n1O | < 5.00 | 4.77 | 6.70 | < 4.70 | > 100 | 
13 | O=c1[nH]c2cc(-c3ccc(Cl)cc3)ccc2c(=O)n1O | < 5.00 |  | 6.70 | 5.35 |  | 9.9
14 | O=c1[nH]c2sccc2c(=O)n1O | < 5.00 | 4.46 | 6.70 | 4.74 |  | 54
15 | O=c1[nH]c2scc(-c3ccccc3)c2c(=O)n1O | < 5.00 | 5.89 | 7.00 | 4.85 | > 100 | 
